Experimental findings from ChEMBL document CHEMBL3124905, “Isothiocoumarin-3-carboxylic acid derivatives: synthesis, anticancer and antitrypanosomal activity evaluation” (Eur J Med Chem, 2014) are described below.

Common to all, as to format: functional
Assay [1] concerns Trypanosoma brucei brucei. Put plainly: Antitrypanosomal activity against bloodstream form of Trypanosoma brucei brucei strain 90-13 assessed as inhibition of parasite growth at 10 ug/ml after 72 hrs by resazurin reduction test. The conditions noted are these: strain 90-13, 72 h. The method in brief:
(§1)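 Trypanosoma brucei brucei 90-13 bloodstream forms, grown in HMI9 with 10% FCS at 37 °C under 5% CO2. Log-phase parasites were seeded at 10^5 cells/mL with or without inhibitor, with stocks prepared in DMSO. After 72 h, resazurin was added and fluorescence was read at 530/590 nm after a further 4 h. Percent growth inhibition was calculated versus drug-free parasites, with DMSO as control.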
(Resazurin is reduced to fluorescent resorufin, in cell work by metabolically active cells.)

In assay [2] the test system is Trypanosoma brucei brucei. As to the kind of experiment: Antitrypanosomal activity against bloodstream form of Trypanosoma brucei brucei strain 90-13 assessed as inhibition of parasite growth at 1 ug/ml after 72 hrs by resazurin reduction test. Conditions: strain 90-13, 72 h. An outline of the steps:
as §1

The test system of assay [3] is SF-268. Put plainly: Anticancer activity against human SF268 cells assessed as cell growth at 100 uM after 48 hrs by SRB assay. The conditions noted are these: SF-268, 48 h, read-out: Activity. An outline of the steps:
(§2)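 NCI one-dose primary screen on a three-line panel (breast MCF7, lung NCI-H460, CNS SF-268). Cells were inoculated and preincubated 24–48 h, then exposed to a single concentration of 10−4 M for 48 h. The endpoint was sulforhodamine B protein staining, and results are expressed as percent growth relative to untreated control cells. Negative values denote cytotoxicity.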
(Sulforhodamine B stains cellular protein and so reports cell mass.)

Assay [4] relates to MCF7. As to the kind of experiment: Anticancer activity against human MCF7 cells assessed as cell growth at 100 uM after 48 hrs by SRB assay. The conditions noted are these: MCF7, 48 h, read-out: Activity. An outline of the steps: as §2
The test system of assay [5] is NCI-H460. As to the kind of experiment: Anticancer activity against human NCI-H460 cells assessed as cell growth at 100 uM after 48 hrs by SRB assay. Conditions: NCI-H460, 48 h, read-out: Activity. An outline of the steps:
as §2

Assay [6] concerns SR. Put plainly: Growth inhibition of human SR cells after 48 hrs by SRB assay. Conditions: for TGI: read-out: pTGI (converted). An outline of the steps: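 NCI ~60-cell-line five-dose screen. Cells were preincubated 24-48 h, then given compound at 10-fold dilutions from 10^-4 to 10^-8 M with 48 h continuous exposure. SRB protein stain was read by absorbance at time zero, in untreated control and with drug. GI50 was derived from [(Ti-Tz)/(C-Tz)]x100=50, TGI from Ti=Tz, and LC50 from [(Ti-Tz)/Tz]x100=-50.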

The nature of assay [7]: Growth inhibition of human HOP92 cells after 48 hrs by SRB assay. Conditions: HOP-92, 48 h; for TGI: read-out: pTGI (converted). An outline of the steps: (§3)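 NCI five-dose assay against the ~60-cell-line panel (nine cancer types). Tenfold dilutions from 10−4 to 10−8 M were used with continuous 48-h exposure and SRB absorbance readout. Percent growth was computed from time-zero, control and treated absorbances. GI50 is the concentration giving 50% lower net protein increase than controls. Values not reached are reported as beyond the tested range.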

The subject of assay [8] is Malme-3M. As to the kind of experiment: Growth inhibition of human MALME-3M cells after 48 hrs by SRB assay. The method in brief: as §3
In assay [9] the test system is CCRF-CEM. As to the kind of experiment: Growth inhibition of human CCRF-CEM cells after 48 hrs by SRB assay. An outline of the steps: as §3
Assay [10] deals with MDA-MB-435. As to the kind of experiment: Growth inhibition of human MDA-MB-435 cells after 48 hrs by SRB assay. The conditions noted are these: MDA-MB-435, 48 h. The method in brief: as §3
Assay [11] concerns KM12. As to the kind of experiment: Growth inhibition of human KM12 cells after 48 hrs by SRB assay. Conditions: KM12, 48 h. An outline of the steps: as §3

Structures are written as SMILES.

One may read the inhibition as the drop in the measured response relative to a control, in per cent. With `O=C(Nc1cccc(C(F)(F)F)c1)c1cc2ccccc2c(=O)s1`, the inhibition at 10 µg/mL in [1] was -7.12%. For the same compound, the inhibition at 1 µg/mL in [2] stood at 5.78%.

Turning to `COc1ccc2cc(C(=O)Nc3ccccc3C(F)(F)F)sc(=O)c2c1OC`, the growth at 100 µM in [3] is 107%; in assay [4], 99%; in assay [5], 90%. The inhibition at 10 µg/mL in assay [1] was found to be 2.91%. The inhibition at 1 µg/mL in assay [2] came out at 6.86%.

With `O=C(c1cc2ccccc2c(=O)s1)N1CCOCC1`, the figures for the growth at 100 µM in [3], in assay [4] and in assay [5] were 111%, 114% and 109%, respectively. Also, the inhibition at 10 µg/mL in assay [1] was 8.15%. Besides, the inhibition at 1 µg/mL in assay [2] came out at 8.13%.

As to `CCOC(=O)c1ccc(NC(=O)c2cc3ccc(OC)c(OC)c3c(=O)s2)cc1`, the growth at 100 µM was 117% in assay [3], 105% in assay [4] and 103% in assay [5]. The inhibition at 10 µg/mL in assay [1] is 20.9%. Further, the inhibition at 1 µg/mL in assay [2] is -0.53%.

On to `COc1ccc2cc(C(=O)NCC(=O)O)sc(=O)c2c1OC`, for which the growth at 100 µM in assay [3] amounted to 112%; in assay [4], 109%; in [5], 109%.

`Cc1c(NC(=O)c2cc3ccccc3c(=O)s2)c(=O)n(-c2ccccc2)n1C`: the values for the growth at 100 µM in assay [3], in [4] and in assay [5] were 106%, 107% and 52%, respectively.

Consider `CCOC(=O)c1cc2ccccc2c(=O)s1`, for which the inhibition at 10 µg/mL in assay [1] is -3.91%. In assay [2], the inhibition at 1 µg/mL turned out to be 35.8%.

In the case of `COC(=O)c1cc2ccc(OC)c(OC)c2c(=O)s1`, the values for the growth at 100 µM in assay [3], in [4] and in assay [5] were 113%, 108% and 82%, respectively.

A word on the GI50: it is the concentration giving 50% growth inhibition. A lower GI50 goes with greater sensitivity of the cells. `NS(=O)(=O)c1ccc(NC(=O)c2cc3ccccc3c(=O)s2)cc1`: in assay [6], the GI50 is 31.6 µM and the TGI was greater than 100 µM.

For the compound `COc1ccc2cc(C(=O)N3CCCCCC3)sc(=O)c2c1OC`, the GI50 was 2.75 µM in [7] and 34.7 µM in assay [8]. The TGI is 8.13 µM in assay [7] and greater than 100 µM in [8] (read-out: pTGI (converted)).

Regarding `COc1ccc2cc(C(=O)Nc3ccc(O)cc3)sc(=O)c2c1OC`, the 50% growth inhibitory concentration (GI50) in [9] was 5.62 µM; in assay [6], 3.47 µM; in [7], 17.8 µM; in assay [10], 18.6 µM; in assay [11] it was 26.3 µM. For the same compound, the TGI in assay [9] (read-out: pTGI (converted)) was greater than 100 µM; in assay [6], 42.7 µM; in assay [7], 95.5 µM; in [10] (read-out: pTGI (converted)), 77.6 µM; in [11] (read-out: pTGI), greater than 100 µM.

Take `O=C(Nc1ccccc1)c1cc2ccccc2c(=O)s1`: the growth at 100 µM in assay [3] came out at 83%; in assay [4], 78%; in [5] it was 75%.

For `O=C(Nc1nccs1)c1cc2ccccc2c(=O)s1`, the values for the growth at 100 µM in assay [3], in assay [4] and in [5] were 90%, 91% and 93%, respectively.

`O=C(O)c1cc2ccccc2c(=O)s1`: in [1], the inhibition at 10 µg/mL came to 0.05%. Further, the inhibition at 1 µg/mL in [2] came out at 16.8%.

Consider `O=C(O)CNC(=O)c1cc2ccccc2c(=O)s1`, for which the inhibition at 10 µg/mL in assay [1] amounted to 0.18%. In assay [2], the inhibition at 1 µg/mL amounted to 10.8%.

With `COc1ccc2cc(C(=O)Nc3cc(C)on3)sc(=O)c2c1OC`, the figures for the growth at 100 µM in [3], in [4] and in assay [5] were 51%, 52% and 70%, respectively. In addition, the inhibition at 10 µg/mL in assay [1] is 3.93%. The inhibition at 1 µg/mL in assay [2] turned out to be 12.2%.

Take `COc1ccc2cc(C(=O)Nc3ccc(Cl)cc3)sc(=O)c2c1OC`: the results for the growth at 100 µM in assay [3], in assay [4] and in [5] were 91%, 80% and 93%, respectively. Moreover, the inhibition at 10 µg/mL in assay [1] was 5.99%. In [2], the inhibition at 1 µg/mL is 5.77%.

As to `COc1ccc2cc(C(=O)Nc3cccc4ccccc34)sc(=O)c2c1OC`, in assay [7], the GI50 is 20.4 µM and the TGI is 69.2 µM. In assay [1], the inhibition at 10 µg/mL was 41.2%. Also, the inhibition at 1 µg/mL in [2] amounted to 20.8%.
